Assay outcomes (PubChem BioAssay)
A selection: hits, their analogues and other compounds. The true share with any hit is near 2.6%.
PGE2 EP2 inh = human EP2 receptor antagonists, primary screen, TR-FRET cAMP, C6 glioma cells; C6 glioma cells expressing human EP2; cells stimulated with saturating PGE2; inhibition, % at 25 µM; actives 0.52% (n = 260,000); AID 1422, 2008;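 active means percent inhibition above 40 after rounding to a whole number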;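 further: rat C6 glioma host cells with rolipram phosphodiesterase inhibitor present; the protocol text gives 20 µM as final concentration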
Target sequence (P43116 whole entry, looked up): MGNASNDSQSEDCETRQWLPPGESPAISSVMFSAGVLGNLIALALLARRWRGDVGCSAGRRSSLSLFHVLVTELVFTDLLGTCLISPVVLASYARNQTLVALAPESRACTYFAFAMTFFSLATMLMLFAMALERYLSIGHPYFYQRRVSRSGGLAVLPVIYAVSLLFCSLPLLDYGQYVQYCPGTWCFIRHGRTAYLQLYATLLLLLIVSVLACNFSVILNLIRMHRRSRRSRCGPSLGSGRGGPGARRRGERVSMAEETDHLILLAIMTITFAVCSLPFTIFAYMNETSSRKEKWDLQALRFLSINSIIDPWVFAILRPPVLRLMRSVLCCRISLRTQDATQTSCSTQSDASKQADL
Granule exo inh = LAMP-1 surface exposure blockers, TALL-104 cells – cell-based, flow cytometry, MLPCN library, primary screen; actives 0.66% (n = 360,000); inhibition, % at 10 µM; AID 651702, 2012; TALL-104 LAMP-1 surface exposure; cells stimulated with thapsigargin and PMA;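 active means inhibition above about 55%, limit read from the data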
MC4R antagonist = MC4R antagonists of cAMP signaling, primary screen, cell-based, TR-FRET, antagonist arm of biased-ligand search | Melanocortin receptor 4 (Homo sapiens), P32245 | MC4R-expressing cells, MTII-stimulated cAMP, LANCE TR-FRET | inhibition, % at 6.5 µM | actives 0.48% (n = 360,000) | AID 540295, 2011;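 active means inhibition above its plate's cutoff, the mean of tested wells on that plate plus 3 SD, cut at about 29% in these data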;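 further: 0% = Melanotan II alone and 100% = Melanotan II plus saturating MCL0020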
Target sequence (P32245 whole entry, looked up): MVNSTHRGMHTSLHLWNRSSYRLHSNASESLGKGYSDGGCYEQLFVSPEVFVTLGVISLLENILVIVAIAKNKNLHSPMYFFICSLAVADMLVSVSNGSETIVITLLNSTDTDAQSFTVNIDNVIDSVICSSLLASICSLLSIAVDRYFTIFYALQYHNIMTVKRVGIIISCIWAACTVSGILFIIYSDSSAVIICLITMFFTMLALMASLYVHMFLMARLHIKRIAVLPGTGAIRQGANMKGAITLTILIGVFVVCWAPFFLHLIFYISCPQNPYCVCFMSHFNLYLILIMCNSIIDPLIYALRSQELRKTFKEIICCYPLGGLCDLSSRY
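System: U2OS-MC4R stable cell line; Technique: Eu-cAMP/anti-cAMP TR-FRET, emission 671 nm; Repeats: single well per compound; Also added: Melanotan II; Dosing: one concentration, 6.5 µM nominal; Schedule: 30-min compound, 1-h challenge, 1-h detection, room temperature.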
EP2 modulator = EP2 receptor modulators, cAMP readout, primary screen, cell-based, HTRF cAMP, PGE2 stimulation; Prostaglandin E2 receptor EP2 subtype (Homo sapiens), P43116; EP2-expressing cells, cAMP HTRF FRET, PGE2 co-stimulation; induction, % at 25 µM; actives 0.83% (n = 260,000); AID 940, 2007;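 active means compounds whose cAMP rise, as percent of the full-agonist control response, exceeds 60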;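 further: rat C6 glioma line stably carrying human EP2 under a CMV promoter; the protocol text gives 20 µM as final concentration; 100% = response of wells given 1 µM PGE2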
T cell modulator = modulators of CD8 T cell-vesicle binding, primary screen, mouse 2C CD8+ T cells, flow cytometry | actives 0.068% (n = 330,000) | response (vesicle binding), % at 7 µM | 2C CD8+ T cell-vesicle binding; stronger effect = lower value;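 active means response, share of CD8 T cells binding vesicles, and their 90th percentile fluorescence all below set limits, cut at about 80% in these data, passing the limit was not always enough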;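 further: values below 100% mean blocked vesicle binding to the CD8+ T cells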
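Assay system: 2C TCR transgenic mouse naive CD8+ T cells, MACS-purified | Read-out: CD8+ gate FL2 mean fluorescence as % of same-row positive control | Signal: High-throughput flow cytometry with anti-B7-1 and anti-CD8 staining | Timing: Binding step 1.5 h, 37 °C, antibody labelling 20 min, ice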
MC4R ag barr = MC4R agonists recruiting beta-arrestin, primary screen, cell-based, luminescence, agonist arm of biased-ligand search. U2OS MC4R beta-arrestin complementation; percent of melanotan II response, DMSO zero. AID 540308, 2011. activation, % at 8.9 µM. actives 0.98% (n = 360,000);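 active means activation above a per-plate cutoff, the mean activation of sample wells on that plate plus 3 SD, cut at about 8% in these data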
Starred values were filed as active, the others as inactive; i = inactive; · = no result shown; ! = repeats disagree.

SMILES	PGE2 EP2 inh	Granule exo inh	MC4R antagonist	EP2 modulator	T cell modulator	MC4R ag barr
O=C(Nc1ccc(F)cc1)Nc1ccc2ccccc2n1	·	-17.1	-8.8	·	221.4	4.7
COc1cc(NC(=O)c2cc(Cl)ccc2Cl)ccc1-c1cc2ccccc2oc1=O	11.7	5.2	-2.1	-7.8	100.9	13.8*
C#CCn1c(=NC(=O)c2ccc(S(=O)(=O)N3CCc4ccccc4C3)cc2)sc2cc(S(N)(=O)=O)ccc21	10.2	1.2	-4.8	28.0	228.3	9.2*
CN(C(=O)c1cnn2c(C(F)F)cc(-c3ccccc3)nc12)C12CC3CC(CC(C3)C1)C2	10.9	·	·	-89.4	·	·
COC(=O)C1(C)Cc2cc(OC(C)=O)c(OC(C)=O)cc2N1 (configuration not stated)	4.2	·	·	27.4	192.7	·
Cc1occc1-c1nnc(SCC(=O)c2ccc(F)cc2)n1Cc1ccco1	8.6	10.8	-0.2	4.7	395.3	-2.1
CCOC(=O)C1CCN(C(c2ccccn2)c2c(C)[nH]c3ccccc23)CC1 (configuration not stated)	-1.5	55.3	11.0	-16.7	230.1	-0.7
CN(C)c1ccc(S(=O)(=O)N2CCCCC2)cc1NC(=O)C1=NN(c2ccccc2)C(=O)CC1	·	23.0	26.5	·	491.4	-2.2
Cc1ccc(C(=O)Nc2ccc3c(c2)C(=O)N(CC2CCCO2)C3=O)cc1 (configuration not stated)	·	-2.0	11.2	·	65.4*	0.4
COc1ccc(CC(=O)Nc2ccc(N3CCN(c4ccc(OC)cc4)CC3)c(C#N)c2)cc1	11.0	-1.6	2.4	21.8	333.1	8.6*
c1ccc(-c2nc(-n3nc4ccccc4n3)nc3ccccc23)cc1	11.2	65.3*	5.6	25.2	211.5	-1.4
O=C(COc1ccccc1)Nc1ccccc1N1CCN(c2ccc(F)cc2)CC1	15.7	-1.6	-3.5	35.5	·	1.0
CC(=O)Nc1ccc(Nc2nc(C)c([N+](=O)[O-])c(N(C)c3ccccc3)n2)cc1	12.8	0.0	1.8	-24.2	283.0	-1.0
CCOC(=O)c1c(NC(=O)CN2CCOCC2)sc2c1CCCC2	3.4	0.6	11.6	62.2*	597.1	0.0
CCOC(=O)C1CCN(C(=S)Nc2cccc(C)c2C)CC1	9.4	9.8	6.5	24.0	235.4	-1.4
Cc1cccc(C2(c3cccc(C)c3)CC2C(=O)Nc2ccc([N+](=O)[O-])cc2O)c1 (configuration not stated)	7.9	9.6	10.1	60.8*	115.2	3.5
CCOc1ccc(NC(=O)CC)cc1	16.8	·	·	-9.0	201.3	·
CCn1c2ccccc2c2cc(NC(=O)COc3ccc(OC)cc3)ccc21	8.3	-3.5	16.2	-31.5	382.1	3.9
COc1ccc(CCN2C(=O)c3ccccc3C2c2nnnn2-c2ccc3c(c2)OCCO3)cc1OC (configuration not stated)	·	-9.6	·	·	·	·
Nc1c(Cl)cc(C2=NCCn3nc4cc([N+](=O)[O-])ccc4c32)cc1Cl	·	24.0	4.0	·	585.5	1.0
CC1(C(=O)NS(=O)(=O)c2ccc(Cl)cc2)CCN1C(=O)C1CCCCC1 (configuration not stated)	·	-2.3	2.3	·	·	0.7
COc1ccc2c(-c3ccccc3)cc(=O)[nH]c2c1	5.7	-2.2	5.8	9.9	476.7	0.8
COc1cccc(/C=N/N2CCN(C3c4ccccc4-c4ccccc43)CC2)c1O	8.7	0.7	12.7	65.5*	60.9	-2.7
O=C(C#Cc1ccccc1)c1ccc([N+](=O)[O-])cc1	·	79.2*	23.1	-30.2	·	-4.2
Cc1ccc(NC(=O)/C(=C/c2ccco2)c2ccccc2)c(C)c1	5.0	6.4	15.7	64.8*	380.6	0.8
SMILES	PGE2 EP2 inh	Granule exo inh	MC4R antagonist	EP2 modulator	T cell modulator	MC4R ag barr
Cc1sc2ncnc(Nc3ccc(O)cc3)c2c1C	17.6	5.7	-11.7	2.6	107.3	-3.4
CCOC(=O)N1CCN(C(=O)c2ccccc2NC(=O)c2ccc(F)cc2)CC1	1.4	-3.9	2.7	19.3	243.1	8.4*
CCCCCOc1ccc(CSC(=N)N)cc1[N+](=O)[O-]	46.4*	38.1	-0.9	-27.5	449.1	-2.0
O=C(Nc1ccc(Cc2ccncc2)cc1)c1cccc([N+](=O)[O-])c1	11.5	12.5	0.2	-59.9	91.4	-4.1
Cc1cc(C)c2c(=O)n(CC(=O)Nc3cccc(F)c3)sc2n1	84.0*	33.1	-2.7	-53.8	179.3	0.9
CCC(c1nnnn1C1CCCCC1)N(Cc1ccc(C)cc1)Cc1cc2cccc(C)c2[nH]c1=O (configuration not stated)	9.0	·	·	66.2*	·	·
CSc1nc(Nc2ccc(Cl)cc2)c(C#N)c(=O)[nH]1	·	18.9	-1.3	·	465.8	1.1
Cc1cccc(C(=O)Nc2nnc(SCC(=O)Nc3ccc4c(c3)oc3ccccc34)s2)c1	9.3	-4.1	0.7	18.2	154.9	9.4*
CCOc1ccc(S(=O)(=O)N(CC)CC)cc1N	8.2	0.2	-3.0	11.9	203.7	-0.5
Cc1ccc(NC(=O)Cn2sc3nc(C)cc(C)c3c2=O)c(Cl)c1	8.7	81.0*	-5.3	-27.3	186.4	-0.8
COCCn1c(=NC(=O)c2cc(Cl)sc2Cl)sc2cc(S(N)(=O)=O)ccc21	9.7	5.9	16.7	39.4	207.4	9.3*
O=C(O/N=C1\C(=O)N(c2ccccc2)c2ccccc21)C1CC1	7.7	3.9	0.6	32.6	179.8	1.5
CN(CCc1ccccn1)c1ccc2c(c1)C(=O)c1ccccc1-2	74.6*	·	·	-63.1	·	·
COc1ccc(NC(=O)c2c(N)no[n+]2[O-])cc1	5.6	1.3	25.2	-12.1	184.5	-2.1
COCCn1c(SCC(=O)Nc2cc(C)ccc2OC)nnc1-c1ccco1	9.6	·	·	-27.0	·	·
O=C(Nc1cc(C(F)(F)F)cc(C(F)(F)F)c1)c1ccc(Cn2cc(C(F)(F)F)ccc2=O)cc1	11.4	3.8	3.1	-22.4	699.7	8.4*
O=S(=O)(Nc1nccs1)c1cc(Cl)ccc1Cl	9.6	-1.9	3.9	61.3*	151.0	1.2
CCOC(=O)C(C)Sc1nc(-c2ccccc2)nc2ccc(F)cc12 (configuration not stated)	17.0	5.4	6.5	-10.1	636.2	-0.7
O=C(COc1ccc2ccccc2c1)NNC(=O)Cc1cccc2ccccc12	5.5	-3.5	15.3	-16.9	278.6	0.7
Cc1nc2ccccc2cc1C(=O)N/N=C/c1cccs1	4.8	-3.5	-4.1	10.5	0.0*	0.1
